The list is not random: actives were taken first. Their share in the collection is about 2.2%.
CXCR6 inh: inhibitors of human CXCR6 receptor; O00574; CHO-K1 PathHunter CXCR6 beta-arrestin, luminescence; inhibition, % at 20 µM; hit rate 0.36% among 360,000; in the data active = inhibition above about 34%, passing the limit was not always enough;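 also: antagonist mode with CXCL16 agonist at 10 nM final; 0% = 10 nM CXCL16 with DMSO and 100% = unstimulated wells without agonist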
APJ agonist: activates the human apelin receptor APJ | P35414 | CHO-K1 APJ PathHunter beta-arrestin, luminescence; 0% DMSO wells, 100% apelin | activation, % at 20 µM | hit rate 0.11% among 330,000 | AID 2520;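 active = activation more than six SD over the plate average, tested at 20 µM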;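 also: 0% = DMSO alone and 100% = apelin-13 at 10 nM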
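Test system: CHO-K1 APJ beta-arrestin complementation cell line | Compound: Single test compound dose, 20 µM final, 1% DMSO | Incubation: Compound 90 min 25 °C, reagent 1 h | Measured by: beta-gal luminescence | Read-out basis: APJ–arrestin association signal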
APJ antag: antagonists of human APJ apelin receptor | P35414 | CHO-K1 APJ beta-arrestin complementation, luminescence | inhibition, % at 20 µM | hit rate 0.32% among 330,000;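 active = inhibition above about 40% at 20 µM, limit read from the data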;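 also: cells challenged with 10 nM apelin-13 agonist together with compound; plate controls were apelin-13 plus DMSO wells for no effect and DMSO wells lacking apelin-13 for full effect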
CCR6 antagonist: antagonists of human CCR6 receptor. inhibition, % at 20 µM. CHO-K1 CCR6 PathHunter beta-arrestin, luminescence, CCL20-stimulated. hit rate 0.49% among 340,000. P51684;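 active = compounds whose inhibition of the agonist-driven luminescence signal at 20 µM reaches about 50%, limit read from the data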;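 also: cells stimulated with CCL20 at 14 nM final; plate controls were DMSO with CCL20 for no effect and DMSO without agonist for full effect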
EBI2 block: antagonists of human EBI2 receptor; EBI2 beta-arrestin recruitment, luminescence, 7a,25-OHC stimulated; inhibition, % at 5 µM; hit rate 0.81% among 360,000; in the data active = inhibition above about 38%;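 also: enzyme fragment complementation signal reports receptor beta-arrestin coupling in cells; 0% = agonist plus DMSO wells and 100% = wells without agonist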
Target sequence (P32249 whole entry, looked up, the tested form may be a part): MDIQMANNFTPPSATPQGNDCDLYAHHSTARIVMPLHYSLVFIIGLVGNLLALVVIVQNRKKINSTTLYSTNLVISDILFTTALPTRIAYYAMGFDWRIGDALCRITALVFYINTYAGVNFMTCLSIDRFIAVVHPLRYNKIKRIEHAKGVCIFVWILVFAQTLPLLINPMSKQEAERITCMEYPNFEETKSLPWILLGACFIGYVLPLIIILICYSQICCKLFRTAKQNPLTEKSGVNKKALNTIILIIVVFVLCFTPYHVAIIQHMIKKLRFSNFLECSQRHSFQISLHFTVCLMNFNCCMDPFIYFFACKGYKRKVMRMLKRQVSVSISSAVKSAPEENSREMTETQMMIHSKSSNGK
m5-HT2A agonist: agonists of mouse serotonin 5-HT2A receptor (HTR2A). P35363. CHO-K1 mHTR2A beta-arrestin complementation, luminescence; percent of 30 µM serotonin response. activation, % at 7.6 µM. hit rate 0.66% among 360,000. AID 624169;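 active = activation above a run cutoff, the mean activation of all tested compounds plus 3 SD, cut at about 14% in these data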;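 also: 0% = plate median of compound wells and 100% = 30 µM serotonin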
EBI2 conf: confirmation of human EBI2 receptor antagonists; inhibition, % at 5 µM; hit rate 29% among 2,400; EBI2 beta-arrestin luminescence, 7a,25-OHC antagonism; shares compounds with EBI2 block;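 active = inhibition of at least 50%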
EBI2 ag: activates EBI2, counter-screen for EBI2 antagonists; shares compounds with EBI2 block; EBI2-expressing cells, agonist mode, luminescence, 60 min; 0% vehicle, 100% 7α,25-dihydroxycholesterol control; activation, % at 5 µM; 2,400 tested, under 10 active;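 active = activation of at least 50%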
bGal counter: counter-screen for EBI2 antagonists: E. coli beta-galactosidase inhibition; purified beta-galactosidase, luminescent Galacton Star, 15 min; shares compounds with EBI2 block; inhibition, % at 5 µM; hit rate 1% among 2,400; AID 652176;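 active = replicate-average signal at least 3 plate SD below neutral wells, shown as high inhibition, flagging enzyme-inhibiting false positives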;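 also: 0% = DMSO wells with enzyme and 100% = wells lacking enzyme; higher means stronger loss of beta-gal luminescence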
* = called active by the depositor.

Screening COc1ccc(NC(=O)c2cc3ccccc3cc2OC)cc1 returned CXCR6 inh -2, APJ agonist -5, APJ antag 18, CCR6 antagonist 11, EBI2 block 65*, m5-HT2A agonist -6, EBI2 conf 36, EBI2 ag 1 and bGal counter 5.
Screening COc1ccc([C@H]2CC(=O)C=C(c3ccc(OC)c(F)c3)C2)cc1 returned CXCR6 inh 4, APJ agonist -3, APJ antag 3, CCR6 antagonist 6, EBI2 block 51*, m5-HT2A agonist 6, EBI2 conf 46, EBI2 ag -1 and bGal counter -4.
Cc1ccc2nc(-c3ccc(NS(C)(=O)=O)cc3)cc(-c3ccccc3)c2c1 was read as CXCR6 inh 1, APJ agonist -4, APJ antag 2, CCR6 antagonist 8, EBI2 block 16 and m5-HT2A agonist 5.
`Cn1c(N)c(C(=O)COC(=O)CCC2CCCCC2)c(=O)n(C)c1=O` gave CXCR6 inh -4, APJ agonist -3, APJ antag -1, CCR6 antagonist 9, EBI2 block -4 and m5-HT2A agonist 4.
Screening CN1CCN(C(=O)c2ccc(-n3cccc3)cc2)CC1 returned CXCR6 inh 0, APJ agonist 1, APJ antag 8, CCR6 antagonist -17, EBI2 block 34*, m5-HT2A agonist -3, EBI2 conf 23, EBI2 ag 0 and bGal counter -16.
`CC(C)c1ccc(C(C)NCCS(=O)(=O)c2ccc(Br)cc2)cc1` (stereo not given) gave CXCR6 inh 6, APJ agonist -3, APJ antag 10, CCR6 antagonist 28, EBI2 block 78*, m5-HT2A agonist 4, EBI2 conf 61*, EBI2 ag 0 and bGal counter 5.
Screening O=C(c1ccc2ccccc2c1)N1CCN(c2ccc(C(F)(F)F)cn2)CC1 returned CXCR6 inh -20, APJ agonist -4, APJ antag 6, CCR6 antagonist 14, EBI2 block 85*, m5-HT2A agonist 3, EBI2 conf 71*, EBI2 ag 2 and bGal counter 10.
Screening CN(C(=O)c1cccc(NC(=O)Cc2ccc(NC(=O)C3CCN(C(=O)C4CCC4)CC3)cc2)c1)C1CCCCC1 returned CXCR6 inh 6, CCR6 antagonist 12, EBI2 block -2 and m5-HT2A agonist 9.
For COc1cc(OC)cc(C2=Cc3ccccc3C(CC(=O)c3ccco3)N2c2ccc(-c3ccc(C(N)=O)cc3)cc2)c1 (stereo not given) the results were CXCR6 inh 3, EBI2 block -21 and m5-HT2A agonist -3.
Screening COc1ccc(-c2cc(C(=O)N3CCN(S(=O)(=O)c4ccc(C)cc4)CC3)[nH]n2)cc1 returned CXCR6 inh 0, APJ agonist 1, APJ antag 2, CCR6 antagonist 3, EBI2 block 53*, m5-HT2A agonist 2, EBI2 conf 49, EBI2 ag -1 and bGal counter -13.
For CSc1ccc(/C=C/c2ccc3cccc(O)c3n2)cc1 the results were CXCR6 inh 4, APJ agonist -2, APJ antag 11, CCR6 antagonist 12, EBI2 block 11 and m5-HT2A agonist -9.
Screening COc1cccc(-c2csc(N3CCN(C(=O)Nc4ccc(Cl)cc4)CC3)n2)c1 returned CXCR6 inh -18, APJ agonist -1, APJ antag -2, CCR6 antagonist -12, EBI2 block 42*, m5-HT2A agonist -2, EBI2 conf 22, EBI2 ag -1 and bGal counter 2.
Screening COc1ccccc1C(=O)Nc1ccc(Cc2ccncc2)cc1 returned CXCR6 inh -14, APJ antag -4, CCR6 antagonist 11, EBI2 block 1 and m5-HT2A agonist -3.
For C[C@@H]1CN([C@@H](C)CO)C(=O)c2cc(Br)cnc2O[C@H]1CN(C)C(=O)Cc1cccnc1 the results were CXCR6 inh 1, EBI2 block -5 and m5-HT2A agonist 0.
`C=C(C)[C@@H]1CC[C@]2(C(=O)O)CC[C@]3(C)[C@H](CC[C@@H]4[C@@]5(C)CC[C@H](O)C(C)(C)[C@@H]5CC[C@]43C)[C@@H]12` gave CXCR6 inh 1, APJ agonist 3, APJ antag 4, CCR6 antagonist -11, EBI2 block -3 and m5-HT2A agonist -2.
`Cc1cc2nc(-c3ccc(C#N)cc3)c(Cc3cccc(F)c3)n2c(C)c1Br` gave CXCR6 inh 5, EBI2 block 44*, m5-HT2A agonist -1, EBI2 conf 43, EBI2 ag -1 and bGal counter -16.
Screening O=C(C1=C(O)C(=O)N(CCN2CCOCC2)C1c1cccc(O)c1)c1cc2ccccc2o1 (stereo not given) returned CXCR6 inh -2, APJ agonist -2, APJ antag 24, CCR6 antagonist 7, EBI2 block 5 and m5-HT2A agonist -3.
For Cc1ccc(CNC(=O)C2CCN(S(=O)(=O)c3ccc4c(c3)CC(C)N4C(=O)C3CC3)CC2)cc1 (stereo not given) the results were CXCR6 inh -7, APJ agonist 22, APJ antag -9, CCR6 antagonist 9, EBI2 block 79*, m5-HT2A agonist -7, EBI2 conf 45, EBI2 ag 1 and bGal counter 3.
CCc1nc2ccc(C(=O)NCc3ccc(OC)cc3)cn2c1N(C)CCC(C)C was read as CXCR6 inh 15, EBI2 block 20 and m5-HT2A agonist -11.
CCOC(=O)c1c(C)[nH]c(C(=O)OCC(=O)NCc2ccco2)c1C was read as CXCR6 inh -1, EBI2 block -5 and m5-HT2A agonist 3.
For COc1ccc(OCC(O)COc2ccc(OC)cc2)cc1 the results were CXCR6 inh -13, APJ agonist 2, APJ antag 5, CCR6 antagonist -8, EBI2 block 72*, m5-HT2A agonist -1, EBI2 conf 60*, EBI2 ag 1 and bGal counter 8.
Screening O=S1(=O)CC(O)C(O)CS1 (stereo not given) returned CXCR6 inh -11, EBI2 block -9 and m5-HT2A agonist 1.
Screening CCOc1ccc(NC(=S)Nc2ccc(Br)cc2Cl)cc1 returned CXCR6 inh 10, APJ agonist -3, APJ antag -5, CCR6 antagonist 14, EBI2 block 68*, m5-HT2A agonist 1, EBI2 conf 43, EBI2 ag 2 and bGal counter -2.
